From paper PMC5771842 (Nature chemical biology, 2018) come the findings set out here.

Entries after “also recorded” stand apart in the source; their conditions may differ.

The test system of series [1] is MC99IIIBΔTat-Rev HIV-1. Kind of series: HIV cytoprotection assay. It is filed as cell-based. The note with it: CEM 1A2 tat/rev++ cells. Put shortly:
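CEM 1A2 tat/rev++ cells, which die on HIV infection, grown in RPMI-1640 with 20% FBS, bicarbonate and antibiotic-antimycotic at 37°C, 5% CO2; 12,500 cells/well. Test compound added in DMSO, then HIV-1 MC99IIIBΔTat-Rev; 4-day incubation. MTT added for 1–2 h, formazan dissolved in DMSO, absorbance read at 590 nm. Triplicate per dose; infected, uninfected, media-only and AZT controls. IC50/CC50 estimated by eye.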

Series [2] has as its system CEM 1A2 tat/rev++ T-cells. Kind of series: HIV cytoprotection assay. It is filed as cell-based, human. The note with it: CEM 1A2 T cells.

As for divamide C [Compound 3], the “anti-HIV activity (cytoprotection), in words” value in series [1] was “essentially inactive; also recorded: neither cytotoxic nor anti-HIV activities; also recorded: lacked any detectable cytoprotection”. For the same substance, the “cytotoxicity, in words” value in series [2] is “neither cytotoxic nor anti-HIV activities”.
